# Assay outcomes (PubChem)
# KCNQ1 inh = human KCNQ1 channel inhibition; P51787; CHO-K1 KCNQ1, FluxOR thallium flux fluorescence; active compounds read high; B-score at 10 µM; 1.3% of 310,000 active; AID 2642;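 active = compounds whose thallium flux B-score, printed positive for inhibition, exceeds three library SD while starting fluorescence stays within three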;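 note: channel opened by potassium depolarization with thallium stimulus after 20 min compound exposure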
# KCNK3 block = human KCNK3 channel inhibition, primary screen. 0.84% of 340,000 active. O14649. B-score at 10 µM. CHO-KCNK3 thallium flux, FluxOR fluorescence; active compounds read low;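 active = B-score under library mean minus 4 SD, starting fluorescence ratio at most library mean plus 5 SD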;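 note: more negative B-score means stronger inhibition of thallium flux through KCNK3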
# hERG rescue = shields human hERG channel from block by proarrhythmic agents | activation (rescue from dofetilide block), less the hit threshold, % at 10 µM | 0.51% of 310,000 active | CHO-hERG, FluxOR thallium flux, dofetilide IC70 present | Q12809;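 active = activation above the mean of controls blocked by dofetilide plus 5 SD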;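 note: thallium influx through hERG after potassium depolarization seen as dye fluorescence rise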
# Kir21 inh = blocks the mouse Kir2.1 inward-rectifier potassium channel | P35561 | HEK293-Kir2.1, FluxOR thallium flux fluorescence; active compounds read low | B-score at 10 µM | 0.85% of 310,000 active | AID 1672;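 active = fluorescence ratio B-score at or below minus 3 SD of library scores, with starting-brightness B-score within 2 SD, cut at about -4.2 in these data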;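 note: channel flux triggered by added potassium and thallium sulfate stimulus; B-score of peak minus minimum fluorescence over baseline after thallium stimulus; more negative B-score means stronger Kir2.1 block with less thallium influx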
# KCNK9 block = blocks the human KCNK9 two-pore domain potassium channel. HEK293 KCNK9, FluxOR thallium flux fluorescence; active compounds read low. B-score at 10 µM. Q9NPC2. AID 488922. 1.2% of 310,000 active;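 active = ratio B-score over 3 SD below the library mean, with starting fluorescence within 5 SD of its mean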;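 note: negative B-score means less thallium flux so channel inhibition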
# KCNQ1 act = human KCNQ1 channel potentiation or activation; CHO-K1 KCNQ1, thallium flux FluxOR fluorescence; active compounds read high; P51787; B-score at 10 µM; AID 2648; 0.35% of 310,000 active;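 active = fluorescence ratio B-score, a plate-corrected score, at least three library SD, with initial intensity B-score within 5 SD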
#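 Schedule – 37 °C overnight plating, 90-min dark dye load, 20-min compound pretreatment · System – stable KCNQ1 CHO-K1 line · Probe or stimulus – thallium- and potassium-containing depolarizing buffer · Measured by – kinetic FluxOR fluorescence, 10 s baseline plus 110 s post-stimulus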
# Numbers without * were called inactive; i = inactive; . = not tested or not shown. A selection: hits, their analogues and other compounds. The true share with any hit is near 3.7%.
SMILES,KCNQ1 inh,KCNK3 block,hERG rescue,Kir21 inh,KCNK9 block,KCNQ1 act
Cc1nn(-c2ccccn2)c2c1C(c1c(F)cccc1Cl)C1=C(N2)c2ccccc2C1=O (stereo unspecified),i,.,-10,-1.4,-6.9*,i
CN(CC(=O)Nc1cccc(S(=O)(=O)N2CCCC2)c1)Cc1ccccc1,.,i,.,.,.,.
CCC1CCCCN1S(=O)(=O)c1ccccc1[N+](=O)[O-] (stereo unspecified),i,i,-5,-4.3*,i,i
CC(C)(C)C(=O)CC(=O)Nc1ccc(Cl)c(N)c1,i,i,4.9*,0.02,i,i
CCOc1ccc2oc(C(=O)Nc3nccs3)c(C)c2c1,.,i,.,.,.,.
CN(N=Nc1ccc([N+](=O)[O-])cc1)c1ccccc1,i,i,-11,0.5,i,i
O=[N+]([O-])c1cccc(COc2ccccc2CN2CCOCC2)c1,.,i,.,.,.,.
O=S(=O)(Nc1ccccc1N1CCOCC1)c1ccccc1C(F)(F)F,.,-10*,.,.,.,.
COc1ccc(NC(=O)NCCN2CCN(c3cc(OC)ccc3OC)CC2)cc1,i,i,-7,-0.1,i,i
O=C1NC(=O)/C(=C/c2ccccc2Oc2ccc(Cl)cc2)S1,11*,i,-10,-0.07,i,i
O=C(OCCCOC(=O)c1ccc(Br)o1)c1ccc(Br)o1,i,i,-10,-0.94,i,i
COc1cc(/C=C/c2ccc3c(Br)cc(Br)c(O)c3n2)ccc1O,i,i,4.7*,-1.4,i,i
Cc1ccc(NC(=O)c2cc3cc(OC(F)(F)F)ccc3[nH]2)cc1,6*,.,-3,0.15,i,i
CC(C)C[C@H]1CN=C(Nc2ccccc2)N1CCCC1CCCC1,i,i,-18,-4.6*,i,i
CN(c1ccccc1)P(=O)(N(C)c1ccccc1)N(C)c1ccccc1,i,i,-18,-5.5*,i,i
COc1ccc(S(=O)(=O)N(C)C[C@H]2Oc3c(NS(=O)(=O)c4ccc(F)cc4)cccc3C(=O)N([C@H](C)CO)C[C@@H]2C)cc1,.,i,.,.,.,.
CCC(NC(=O)c1[nH]c(C)c(C(C)=O)c1C)c1ccc(Br)cc1 (stereo unspecified),6*,i,-12,-0.32,i,i
COC(=O)[C@H](CC(C)C)NC(=O)Cn1cnc2c(SC)nc(N)nc21,.,i,.,.,.,.
CN(Cc1nc(-c2cccs2)no1)CC(O)c1ccccc1 (stereo unspecified),i,i,-11,0.05,i,i
C=CCN(CC=C)C(=S)NC(=O)Cc1cccc2ccccc12,i,i,10*,-2.1,i,10*
COc1cc(OC)cc(C(=O)OCC(=O)NC2CCCCCC2)c1,.,i,.,.,.,.
CC1Cc2ccccc2N1C(=S)NC(=O)c1ccco1 (stereo unspecified),i,i,6.7*,-0.25,i,i
CC(C)=CCc1cc2c(=O)c3c(O)c4c(cc3oc2c(O)c1O)OC(C)C4(C)C (stereo unspecified),6*,.,-25,0.85,i,i
Cc1ccc(C(=O)N2CCN(c3ccccn3)CC2)cc1,i,i,1,-0.71,i,i
COC(=O)c1cc(OC)c(OC)cc1N1C(=O)CC(C)(C)CC1=O,i,i,-2,0.06,i,i
O=C(O)/C=C/C(=O)NCc1csc2ccccc12,i,i,-8,0.45,i,i
Clc1ccc(COc2ccccc2CNCc2cccnc2)cc1,i,i,-1,-2.1,i,i
CCC(C)c1ccccc1NC(=S)NC(=O)c1ccco1 (stereo unspecified),i,i,32*,-1.2,i,29*
CSC(=Nc1ccccc1)N=C(SCc1ccccc1)N(C)C,.,i,.,.,.,.
